Measurements collected from several papers.
Each line is one published result; the experiments were not run side by side.
Target: Cholinesterase (BCHE, Homo sapiens, UniProt P06276)
Observed: enzyme activity
Action: inhibitor

| SMILES | technique | matrix | pH | IC50 |
| --- | --- | --- | --- | --- |
| O=c1[nH]cc(Br)c(=O)[nH]1 | Ellman |  |  | 292 nM |
| C[N+](C)(C)CCCCCCCCCC[N+](C)(C)C |  |  |  | 17400 nM |
| C[C@@H]1CCCN1CCCCOc1ccc2occc(=O)c2c1 | Ellman |  | pH 7.4 | 48500 nM |
| C=CCn1c2cc(OC(=O)CCCCN3CCN(Cc4ccc(F)cc4)CC3)ccc2c2ccnc(C)c21 | Ellman |  |  | 584 nM |
| CC(C)c1ccc(OP(=O)(Oc2ccc(C(C)C)cc2)Oc2ccc(C(C)C)cc2)cc1 |  | liver microsomes |  | > 20 µg/mL |
| C=CCn1c2cc(OC(=O)CCCCCN3CCN(Cc4ccccc4)CC3)ccc2c2ccnc(C)c21 | Ellman |  |  | 464 nM |
| CC(C)(C)c1cccc(OP(=O)(Oc2cccc(C(C)(C)C)c2)Oc2cccc(C(C)(C)C)c2)c1 |  | liver microsomes |  | > 20 µg/mL |
| Cn1ccc(=O)n(C)c1=O | Ellman |  |  | 544 nM |
| C=CCn1c2cc(OC(=O)CCCCN3CCN(Cc4cccc(Cl)c4)CC3)ccc2c2ccnc(C)c21 | Ellman |  |  | 568 nM |
| CC(=O)n1ccc(=O)[nH]c1=O | Ellman |  |  | 270 nM |
| CC(C)c1ccccc1OP(=O)(Oc1ccccc1C(C)C)Oc1ccccc1C(C)C |  | liver microsomes |  | > 20 µg/mL |
| C=CCn1c2cc(OC(=O)CCCN3CCN(Cc4ccccc4)CC3)ccc2c2ccnc(C)c21 | Ellman |  |  | 163 nM |
| C#CCNc1nc(NCCCC2CCN(Cc3ccccc3)CC2)c(C#N)cc1C#N | Ellman |  |  | 1920 nM |
